Data from EPA's CvTdb concentration-time database.

Tests used:
[1] = system: Rat; experiment: concentration in brain after dosing; settings: 1848 h; dosed: Perfluorooctane Sulfonate; 20 mg/kg; oral; Male; Harlan Sprague Dawley
[2] = system: Rat; experiment: concentration in kidney after dosing; settings: 3360 h; dosed: Perfluorooctane Sulfonate; 2 mg/kg; oral; Female; Harlan Sprague Dawley
[3] = system: Rat; experiment: concentration in brain after dosing; settings: 24 h; dosed: Perfluorooctane Sulfonate; 20 mg/kg; oral; Female; F344
[4] = system: Rat; experiment: concentration in kidney after dosing; settings: 24 h; dosed: Perfluorooctane Sulfonate; 2 mg/kg; oral; Female; Harlan Sprague Dawley
[5] = system: Rat; experiment: concentration in plasma after dosing; settings: dosed: Perfluorooctane Sulfonate, 2 mg/kg, oral, Female, Harlan Sprague Dawley
[6] = system: Rat; experiment: concentration in liver after dosing; settings: 0.5 h; dosed: Perfluorohexanoic Acid; 80 mg/kg; oral; Male; Harlan Sprague Dawley
[7] = system: rat; experiment: concentration in expired air after dosing; settings: dosed: trichloroethylene, male
[8] = system: human; experiment: concentration in expired air after dosing; settings: dosed: trichloroethylene, 100 ppm, inhalation, duration: 4 hr, person
Outline: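 Sampling and analytical methods are those of each source and frequently went unreported. The concentration-versus-time and amount-versus-time points were compiled from published in vivo toxicokinetic studies and two structured collections. Most were digitised from plot screenshots with WebPlotDigitizer, with others copied from tables, in the reported units.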

[9] = system: Rat; experiment: concentration in plasma after dosing; settings: 4 h; dosed: Gemfibrozil; 50 mg/kg; oral; Male; Sprague-Dawley
[10] = system: Rat; experiment: concentration in plasma after dosing; settings: 0.75 h; dosed: 2-Methyltetrahydrofuran; 40 mg/kg; iv; Male; Harlan Sprague Dawley
[11] = system: Rat; experiment: concentration in brain after dosing; settings: 0.5 h; dosed: 2-Methyltetrahydrofuran; 40 mg/kg; iv; Female; Harlan Sprague Dawley
[12] = system: Rat; experiment: concentration in plasma after dosing; settings: dosed: Fluorotelomer alcohol 8+2, 12 mg/kg, oral, Male, Harlan Sprague Dawley
[13] = system: Rat; experiment: concentration in plasma after dosing; settings: dosed: Fluorotelomer alcohol 8+2, 12 mg/kg, oral, Male, Harlan Sprague Dawley; remark: listed apart in the source
[14] = system: Rat; experiment: concentration in plasma after dosing; settings: 0.25 h; dosed: 678-39-7; 12 mg/kg; iv; Male; F344

O=S(=O)([O-])C(F)(F)C(F)(F)C(F)(F)C(F)(F)C(F)(F)C(F)(F)C(F)(F)C(F)(F)F [Perfluorooctane Sulfonate]
Settings | concentration in brain [ng/g] | concentration in kidney [ng/g]
[1] | 660 | –
[2] | – | 1110
[3] | 7400 | –
[4] | – | 14600

[5]
Settings | concentration in plasma [ng/mL]
5 min | 38.2
12 h | 7740
1200 h | 892

O=C(O)C(F)(F)C(F)(F)C(F)(F)C(F)(F)C(F)(F)F [Perfluorohexanoic Acid]
Settings | concentration in liver [ng/g]
[6] | 67900

ClC=C(Cl)Cl [trichloroethylene]
concentration in expired air [ng/mL], [7], inhalation, duration: 2 hr, Sprague Dawley
Settings | 50 ppm | 500 ppm
0.1579 h | – | 1570
0.1611 h | 155 | –
0.242 h | 178 | –
0.2441 h | – | 1630
0.3273 h | – | 1620
0.3301 h | 176 | –
0.4933 h | 177 | 1730
0.6596 h | – | 1730
0.6597 h | 179 | –
0.8258 h | – | 1800
0.8264 h | 173 | –
0.9952 h | – | 1830
0.9958 h | 179 | –
1.165 h | 188 | 1850
1.328 h | – | 1740
1.332 h | 184 | –
1.497 h | – | 1840
1.498 h | 193 | –
1.661 h | 185 | –
1.664 h | – | 1820
1.825 h | 183 | –
1.83 h | – | 1910
1.991 h | 178 | –
2 h | – | 1790
2.008 h | 61.8 | –
2.016 h | – | 704
2.04 h | 35.4 | –
2.049 h | – | 532
2.071 h | 30.5 | –
2.081 h | – | 458
2.103 h | 8.92 | –
2.113 h | – | 399
2.157 h | 17.3 | –
2.161 h | – | 379
2.238 h | 13.8 | –
2.248 h | – | 359
2.493 h | 10.2 | –
2.501 h | – | 221
2.741 h | 7.87 | –
2.754 h | – | 152
2.992 h | 7.93 | –
3 h | – | 97.3
3.244 h | 5.59 | –
3.25 h | – | 82
3.495 h | 2.05 | –
3.502 h | – | 52.1
3.746 h | 0.904 | 22.1
3.994 h | 2.17 | –
3.998 h | – | 26.5
4.494 h | 1.08 | –
4.501 h | – | 25.5
4.996 h | 1.2 | –
5 h | – | 14.7
40 s | 129 | –
42 s | – | 1270
151 s | 148 | –
167 s | – | 1440
285 s | 161 | –
293 s | – | 1500

[7], 6 mg/kg, oral, Wistar
Settings | concentration in expired air [ppm]
0.1223 h | 4.6
0.1642 h | 3.99
0.219 h | 3.8
0.2464 h | 2.7
0.4982 h | 1.12
0.7463 h | 0.349
1 h | 0.198
1.245 h | 0.161
1.496 h | 0.113
1.748 h | 0.0858
2 h | 0.0858
99 s | 0.987
289 s | 3.59

[8]
Settings | concentration in expired air
0 h | 1940 nM
0.053 h | 22.4 ppm
0.17 h | 302 nM
0.2372 h | 3.23 ppm
0.3175 h | 7.33 ppm
0.4773 h | 6.01 ppm
0.5 h | 200 nM
0.5703 h | 2.6 ppm
0.97 h | 1.56 ppm
1 h | 129 nM
1.022 h | 2.96 ppm
1.5 h | 101 nM
2 h | 79 nM
2.009 h | 0.691 ppm
2.015 h | 1.22 ppm
2.5 h | 62 nM
3 h | 61 nM
3.5 h | 54 nM
4 h | 49 nM
4.021 h | 0.521 ppm
4.039 h | 1.03 ppm
4.5 h | 43 nM
5 h | 42 nM
5.996 h | 0.868 ppm
6 h | 33 nM
6.02 h | 0.517 ppm
7 h | 27 nM
7.979 h | 0.777 ppm
8 h | 21 nM
9 h | 21 nM
10 h | 16 nM
10.1 h | 0.554 ppm
326 s | 12.3 ppm

Cc1ccc(C)c(OCCCC(C)(C)C(=O)O)c1 [Gemfibrozil]
Settings | concentration in plasma [ng/mL]
[9] | 2860

CC1CCCO1 (centres undefined) [2-Methyltetrahydrofuran]
Settings | concentration in brain [ng/mL] | concentration in plasma [ng/mL]
[10] | – | 31600
[11] | 13800 | –

O=C(O)CCC(F)(F)C(F)(F)C(F)(F)C(F)(F)C(F)(F)C(F)(F)C(F)(F)F [Fluorotelomer acid 7+3]
concentration in plasma [ng/mL]
Settings | 0.5 h | 9 h | 48 h | 192 h
[12] | 133 | 218 | – | –
[13] | – | – | 245 | 25.5

Settings | concentration in plasma [ng/mL]
[14] | 51.7
